pIC50: −log10 of the molar value. In brackets after ≈: the same amount, converted by molar mass.
Assays:
[1] = test system: Clostridium perfringens; assay: Antimicrobial activity against Clostridium perfringens clinical isolate at 50 ug/disk incubated for 20 +/- 4 hrs by agar disk diffusion method; assay type: functional; conditions: read-out: DIZ
Procedure, shortened: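 Agar disk diffusion on MH agar with 5% horse blood (MHF), surface-seeded by swab from a 0.5 McFarland inoculum (about 10^8 CFU/ml). Cellulose discs received 10 μl of a 5 g/L DMSO solution (50 μg). A DMSO-only disc served as control. Anaerobic incubation at 35 ± 2 °C for 20 ± 4 h; growth-inhibition diameter measured in mm.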

[2] = test system: Enterococcus faecium; assay: Antimicrobial activity against Enterococcus faecium AUS0004 at 50 ug/disk incubated for 20 +/- 4 hrs by agar disk diffusion method; assay type: functional; conditions: read-out: DIZ
Procedure, shortened: (§1)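 Agar disk diffusion on Mueller-Hinton agar swab-seeded from a 0.5 McFarland inoculum (about 10^8 CFU/ml). Cellulose discs got 50 μg compound (10 μl of 5 g/L in DMSO); a 10 μL DMSO disc was the control. Incubated aerobically at 35 ± 2 °C for 20 ± 4 h, then growth-inhibition diameters measured.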

[3] = test system: Bacteroides fragilis; assay: Antimicrobial activity against Bacteroides fragilis ATCC 25285 at 50 ug/disk incubated for 20 +/- 4 hrs by agar disk diffusion method; assay type: functional; conditions: read-out: DIZ
Procedure, shortened: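 Anaerobic disk diffusion: MH agar + 5% horse blood seeded from a 0.5 McFarland swab, with discs of 50 μg compound (10 μl of 5 g/L DMSO solution) and a DMSO control disc. Kept at 35 ± 2 °C under anaerobic conditions for 20 ± 4 h; inhibition diameters recorded.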

[4] = test system: Escherichia coli; assay: Antimicrobial activity against Escherichia coli clinical isolate at 50 ug/disk incubated for 20 +/- 4 hrs by agar disk diffusion method; assay type: functional; conditions: read-out: DIZ; procedure, shortened: as §1
[5] = test system: Escherichia coli; assay: Antimicrobial activity against Escherichia coli ATCC 25922 at 50 ug/disk incubated for 20 +/- 4 hrs by agar disk diffusion method; assay type: functional; conditions: read-out: DIZ; procedure, shortened: as §1
[6] = test system: Klebsiella pneumoniae; assay: Antimicrobial activity against Klebsiella pneumoniae clinical isolate at 50 ug/disk incubated for 20 +/- 4 hrs by agar disk diffusion method; assay type: functional; conditions: read-out: DIZ; procedure, shortened: as §1
[7] = test system: Morganella morganii; assay: Antimicrobial activity against Morganella morganii EB6 clinical isolate at 50 ug/disk incubated for 20 +/- 4 hrs by agar disk diffusion method; assay type: functional; conditions: read-out: DIZ; procedure, shortened: as §1
[8] = test system: Proteus mirabilis; assay: Antimicrobial activity against Proteus mirabilis clinical isolate at 50 ug/disk incubated for 20 +/- 4 hrs by agar disk diffusion method; assay type: functional; conditions: read-out: DIZ; procedure, shortened: as §1
[9] = test system: Proteus vulgaris; assay: Antimicrobial activity against Proteus vulgaris clinical isolate at 50 ug/disk incubated for 20 +/- 4 hrs by agar disk diffusion method; assay type: functional; conditions: read-out: DIZ; procedure, shortened: as §1
[10] = test system: Pseudomonas aeruginosa; assay: Antimicrobial activity against Pseudomonas aeruginosa clinical isolate at 50 ug/disk incubated for 20 +/- 4 hrs by agar disk diffusion method; assay type: functional; conditions: read-out: DIZ; procedure, shortened: as §1
[11] = test system: Mycobacteroides abscessus; assay: Antimicrobial activity against Mycobacterium abscessus clinical isolate at 50 ug/disk incubated for 4 days by agar disk diffusion method; assay type: functional; conditions: 96 h, read-out: DIZ
Procedure, shortened: (§2)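 On MH agar with 5% horse blood, a 0.5 McFarland inoculum was swabbed and discs with 50 μg compound (from 5 g/L in DMSO) were laid down, alongside a DMSO control disc. Incubation was humid and aerobic at 35 ± 2 °C for 4 days, then growth-inhibition diameters were measured.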

[12] = test system: Mycolicibacterium fortuitum; assay: Antimicrobial activity against Mycobacterium fortuitum clinical isolate at 50 ug/disk incubated for 4 days by agar disk diffusion method; assay type: functional; conditions: 96 h, read-out: DIZ; procedure, shortened: as §2
[13] = test system: Staphylococcus aureus; assay: Antimicrobial activity against Staphylococcus aureus ATCC 29213 by broth microdilution method; assay type: functional
Procedure, shortened: (§3)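 MICs were set by broth microdilution following EUCAST guidelines, from three independent experiments reported as values or ranges. MICs were measured only where disk-diffusion inhibition diameters were 9 mm or more.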

[14] = test system: Listeria monocytogenes; assay: Antimicrobial activity against Listeria monocytogenes clinical isolate by broth microdilution method; assay type: functional; procedure, shortened: as §3
[15] = test system: Mycobacteroides abscessus; assay: Antimicrobial activity against Mycobacterium abscessus clinical isolate by broth microdilution method; assay type: functional; procedure, shortened: as §3
[16] = test system: Mycolicibacterium fortuitum; assay: Antimicrobial activity against Mycobacterium fortuitum clinical isolate by broth microdilution method; assay type: functional; procedure, shortened: as §3
[17] = test system: Enterococcus faecalis; assay: Synergistic antimicrobial activity against Enterococcus faecalis ATCC 29212 assessed as DIZ at 50 ug/disk incubated for 20 +/- 4 hrs in presence of erythromycin by agar disk diffusion method (reference value: 20 millimeter); assay type: functional; conditions: read-out: DIZ
[18] = test system: Enterococcus faecalis; assay: Synergistic antimicrobial activity against Enterococcus faecalis ATCC 29212 assessed as DIZ at 50 ug/disk incubated for 20 +/- 4 hrs in presence of streptomycin by agar disk diffusion method (reference value: 18 millimeter); assay type: functional; conditions: read-out: DIZ
[19] = test system: Enterococcus faecalis; assay: Synergistic antimicrobial activity against Enterococcus faecalis ATCC 29212 assessed as DIZ at 50 ug/disk incubated for 20 +/- 4 hrs in presence of gentamicin by agar disk diffusion method (reference value: 13 millimeter); assay type: functional; conditions: read-out: DIZ
[20] = test system: Enterococcus faecium; assay: Synergistic antimicrobial activity against Enterococcus faecium AUS0004 assessed as DIZ at 50 ug/disk incubated for 20 +/- 4 hrs in presence of imipenem by agar disk diffusion method (reference value: 6 millimeter); assay type: functional; conditions: read-out: DIZ
[21] = test system: Enterococcus faecium; assay: Synergistic antimicrobial activity against Enterococcus faecium AUS0004 assessed as DIZ at 50 ug/disk incubated for 20 +/- 4 hrs in presence of ampicillin by agar disk diffusion method (reference value: 6 millimeter); assay type: functional; conditions: read-out: DIZ
[22] = test system: Enterococcus faecium; assay: Synergistic antimicrobial activity against Enterococcus faecium AUS0004 assessed as DIZ at 50 ug/disk incubated for 20 +/- 4 hrs in presence of streptomycin by agar disk diffusion method (reference value: 22 millimeter); assay type: functional; conditions: read-out: DIZ
[23] = test system: Enterococcus faecium; assay: Synergistic antimicrobial activity against Enterococcus faecium AUS0004 assessed as DIZ at 50 ug/disk incubated for 20 +/- 4 hrs in presence of gentamicin by agar disk diffusion method (reference value: 17 millimeter); assay type: functional; conditions: read-out: DIZ
[24] = test system: Listeria monocytogenes; assay: Synergistic antimicrobial activity against Listeria monocytogenes clinical isolate assessed as DIZ at 50 ug/disk incubated for 20 +/- 4 hrs in presence of moxalactam by agar disk diffusion method (reference value: 13 millimeter); assay type: functional; conditions: read-out: DIZ
[25] = test system: Listeria monocytogenes; assay: Synergistic antimicrobial activity against Listeria monocytogenes clinical isolate assessed as DIZ at 50 ug/disk incubated for 20 +/- 4 hrs in presence of ofloxacin by agar disk diffusion method (reference value: 19 millimeter); assay type: functional; conditions: read-out: DIZ
[26] = test system: HCT-116; assay: Cytotoxicity against human HCT116 cells assessed as decrease in cell viability in MTT assay; assay type: cell-based
Procedure, shortened: (§4)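 Cell viability was measured by MTT on a robotic screening platform. Residual viability was expressed as a percentage of the mean viable cells in DMSO-treated controls. Under 25-30% viability was considered cytotoxic, and IC50 values were derived.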

[27] = test system: PC-3; assay: Cytotoxicity against human PC3 cells assessed as decrease in cell viability in MTT assay; assay type: cell-based; procedure, shortened: as §4
[28] = Cytotoxicity against human NHFB cells assessed as decrease in cell viability in MTT assay; assay type: cell-based; procedure, shortened: as §4
[29] = test system: Escherichia coli; assay: Antimicrobial activity against Escherichia coli BW25113 at 10 mM/disk incubated for 20 +/- 4 hrs by agar disk diffusion method; assay type: functional; conditions: read-out: DIZ
[30] = test system: Escherichia coli; assay: Antimicrobial activity against Escherichia coli BW25113 by broth microdilution method; assay type: functional
Procedure, shortened: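 MIC by broth microdilution per EUCAST guidelines, in E. coli BW25113 and its previously described deletion derivative.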

[31] = test system: Escherichia coli; assay: Antimicrobial activity against TolC deficient Escherichia coli BW25113 by agar disk diffusion method; assay type: functional
[32] = test system: Escherichia coli; assay: Antimicrobial activity against ssrA-TolC deficient Escherichia coli BW25113 by agar disk diffusion method; assay type: functional
[33] = test system: Escherichia coli; assay: Bactericidal activity against TolC deficient Escherichia coli BW25113 by broth microdilution method; assay type: functional

Compound	zone of inhibition at 50 µg/disc [1]	zone of inhibition at 50 µg/disc [2]	zone of inhibition at 50 µg/disc [3]	zone of inhibition at 50 µg/disc [4]	zone of inhibition at 50 µg/disc [5]	zone of inhibition at 50 µg/disc [6]	zone of inhibition at 50 µg/disc [7]	zone of inhibition at 50 µg/disc [8]	zone of inhibition at 50 µg/disc [9]	zone of inhibition at 50 µg/disc [10]	zone of inhibition at 50 µg/disc [11]	zone of inhibition at 50 µg/disc [12]	MIC [13]	MIC [14]	MIC [15]	MIC [16]	pIC50 [26]	pIC50 [27]	pIC50 [28]	zone of inhibition at 10000 µM [29]	other results
O=C(Nc1nnc(-c2ccc(C(F)(F)F)cc2)o1)c1ccc(Cl)nc1	13 mm	23 mm	16 mm	6 mm	6 mm	6 mm	6 mm	6 mm	8 mm	6 mm	14 mm	19 mm	2 to 4 µg/mL (≈ 5.42 to 10.8 µM)	8 µg/mL (≈ 21.7 µM)	16 to 32 µg/mL (≈ 43.4 to 86.8 µM)	8 µg/mL (≈ 21.7 µM)	< 4.60	< 4.60	< 4.60	6 mm	zone of inhibition at 50 µg/disc [17]: 23 mm; zone of inhibition at 50 µg/disc [18]: 22 mm; zone of inhibition at 50 µg/disc [19]: 23 mm; zone of inhibition at 50 µg/disc [20]: 24 mm; zone of inhibition at 50 µg/disc [21]: 24 mm; zone of inhibition at 50 µg/disc [22]: 26 mm; zone of inhibition at 50 µg/disc [23]: 25 mm; zone of inhibition at 50 µg/disc [24]: 30 mm; zone of inhibition at 50 µg/disc [25]: 30 mm; MIC [30]: > 128 µM; diameter of the inhibition zone (DIZ) [31]: 23.6 mm; diameter of the inhibition zone (DIZ) [32]: 27 mm; MBC [33]: > 32 µM
O=C(Nc1nnc(-c2ccc(F)cc2)o1)c1ccc(Cl)cc1	6 mm	6 mm	6 mm	6 mm	6 mm	6 mm	6 mm	6 mm	6 mm	6 mm	6 mm	9 mm	0.5 to 4 µg/mL (≈ 1.57 to 12.6 µM)	4 µg/mL (≈ 12.6 µM)	64 µg/mL (≈ 201 µM)	32 µg/mL (≈ 101 µM)	4.77	4.68	< 4.60	6 mm	MIC [30]: > 128 µM; diameter of the inhibition zone (DIZ) [31]: 13 mm; diameter of the inhibition zone (DIZ) [32]: 13 mm; MBC [33]: > 32 µM

— ChEMBL document CHEMBL4364345, “Synthesis and evaluation of 1,3,4-oxadiazole derivatives for development as broad-spectrum antibiotics” (Bioorg Med Chem, 2019)
